Measurements as given in ChEMBL document CHEMBL1143895, “Core-modified porphyrins. Part 6: Effects of lipophilicity and core structures on physicochemical and biological properties in vitro” (Bioorg Med Chem, 2008).

Key:
R3230AC [1] = assay: Cytotoxicity in rat R3230AC cells irradiated with 10.8J/cm^2 of water filtered halogen light after 24 hrs by MTT assay; assay type: functional, cell-based; details: light or radiation study
How it was run: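 R3230AC rodent mammary adenocarcinoma cells in α-MEM with 10% bovine growth serum, seeded 1.0–1.5×10^4 cells/well and grown 24 h at 37 °C, 5% CO2. Porphyrin in complete medium for 24 h, rinsed with saline, then irradiated 1 h in clear serum-free medium with water-filtered halogen light (400–850 nm, 3 mW/cm², 10.8 J/cm²). Given complete medium, 24 h dark, then MTT vs light-only controls. IC50 from Hill fit; ≥3 experiments in duplicate.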

R3230AC [2] = assay: Drug uptake in rat R3230AC assessed as intracellular accumulation per cell at 10 uM after 24 hrs; assay type: ADME, cell-based
How it was run: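 R3230AC cells seeded 2.0–3.0×10^4/well and grown 24 h. Porphyrin from a 2 mM DMSO stock, diluted in complete medium to 10 μM final, 24 h at 37 °C. Monolayer rinsed twice with 0.9% NaCl and lysed in DMSO. Porphyrin fluorescence read and converted through a DMSO standard curve to fmol/cell. Mean with SEM.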

[3] = Lipophilicity, log D at pH 7.4; assay type: physicochemical; details: buffer
How it was run: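 Shake-flask method: porphyrin dissolved in equal volumes of n-octanol and pH 7.4 phosphate buffer, sonicated 30 min, left to settle 4 h. Each phase measured by UV-vis absorbance and reported as log D7.4.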

R3230AC [4] = assay: Cytotoxicity in rat R3230AC cells under dark condition upto 10 uM after 24 hrs by MTT assay; assay type: functional, cell-based
How it was run: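 Dark toxicity in R3230AC cells, seeded 1.0–1.5×10^4 cells/well and grown 24 h at 37 °C, 5% CO2. Porphyrin up to 10 μM in complete medium for 24 h, rinsed with saline. Cells held 1 h in the dark in clear serum-free medium, then 24 h in complete medium before MTT, read as percent of untreated dark controls.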

[5] = Singlet oxygen generation assessed as DPBF oxidation at 1 uM; assay type: functional
How it was run: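 DPBF consumption by singlet oxygen from the irradiated porphyrin, with stirring under 3 mW/cm² light. UV absorbance of DPBF read every 2 min up to 10 min, expressed as percent DPBF oxidized.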

Row | Structure (SMILES) | Drug uptake (R3230AC [2]) [fmol] | logD [3] | IC50 (R3230AC [1]) [nM] | Activity (R3230AC [4]) | Activity [5] [%]
1 | O=C(O)COc1c(OCC(=O)O)c2cc3nc(c(-c4ccccc4)c4ccc([nH]4)c(-c4ccccc4)c4nc(cc1s2)C=C4)C=C3 [THIAPORPHYRIN] | 0.16 | 0.8 | 2280 | Not toxic | 48
2 | O[C@@H]1c2nc(c(-c3ccccc3)c3ccc(s3)c(-c3ccccc3)c3nc(c(-c4ccccc4)c4ccc(s4)c2-c2ccccc2)C=C3)[C@@H]1O | 4.5 | > 2 | 180 | Not toxic | 78
3 | O=C(O)COc1ccc(-c2c3nc(c(-c4ccccc4)c4ccc(s4)c(-c4ccccc4)c4nc(c(-c5ccc(OCC(=O)O)cc5)c5ccc2s5)[C@H](O)[C@@H]4O)C=C3)cc1 | 0.11 | -0.5 | 2570 | Not toxic | 62
4 | O=C(O)COc1ccc(-c2c3nc(c(-c4ccccc4)c4ccc(s4)c(-c4ccccc4)c4nc(c(-c5ccccc5)c5ccc2s5)C=C4)C=C3)cc1 | 0.31 | 1.6 | 260 | Not toxic | 78
5 | O=C(O)COc1ccc(-c2c3nc(c(-c4ccccc4)c4ccc(s4)c(-c4ccccc4)c4nc(c(-c5ccc(OCC(=O)O)cc5)c5ccc2s5)C=C4)C=C3)cc1 | 0.59 | 0.1 | 130 | Not toxic | 68

Second part, led by results:

Row | Drug uptake (R3230AC [2]) [fmol] | logD [3] | Structure (SMILES) | IC50 (R3230AC [1]) [nM] | Activity (R3230AC [4]) | Activity [5] [%]
6 | 0.33 | 1.8 | O=C(O)COc1ccc(-c2c3nc(c(-c4ccc(F)cc4)c4ccc(s4)c(-c4ccc(F)cc4)c4nc(c(-c5ccc(F)cc5)c5ccc2s5)C=C4)C=C3)cc1 | 380 | Not toxic | 75
7 | 0.46 | > 2 | CC(C)(C)c1ccc(-c2c3nc(c(-c4ccc(OCC(=O)O)cc4)c4ccc(s4)c(-c4ccccc4)c4nc(c(-c5ccccc5)c5ccc2s5)C=C4)C=C3)cc1 | 590 | Not toxic | 75
8 | 0.3 | 0.8 | O=S(=O)([O-])c1ccc(-c2c3nc(c(-c4ccc(F)cc4)c4ccc(s4)c(-c4ccc(F)cc4)c4nc(c(-c5ccc(F)cc5)c5ccc2s5)C=C4)C=C3)cc1.[Na+] | 770 | Not toxic | 64
